Test results taken from ChEMBL document CHEMBL4376883, “Discovery and Optimization of Small Molecules Targeting the Protein-Protein Interaction of Heat Shock Protein 90 (Hsp90) and Cell Division Cycle 37 as Orally Active Inhibitors for the Treatment of Colorectal Cancer” (J Med Chem, 2020).

What was measured:
[1] = Half life in plasma of human HCT116 cells xenografted BALB/c mouse at 80 mg/kg administered as single dose by LC-MS/MS analysis
HCT-116 [2] = assay: Antiproliferative activity against human HCT116 cells measured after 72 hrs by CCK8 assay; format: functional, cell-based; conditions: HCT-116, 72 h
Summary of the method: (§1)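 Cells grown in RPMI 1640 with 10% FBS at 37 °C, 5% CO2; STR-authenticated and mycoplasma-checked. Seeded at 3000-5000 cells/well and left 24 h. Serial compound dilutions added for 72 h, with matched DMSO as control. Viability read by CCK8 kit using the standard protocol. IC50 values derived from at least three parallel experiments.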

[3] = AUC (0 to infinity) in plasma of human HCT116 cells xenografted BALB/c mouse at 80 mg/kg, po administered as single dose by LC-MS/MS analysis; format: ADME, organism-based; parameters: dose 80 mg/kg, time infinity, route oral
Summary of the method: (§2)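 Tumour-bearing mice (n = 6 per group) given one oral dose of 80 mg/kg. Blood and tumour collected into heparinized tubes at 0, 0.25, 0.5, 1, 2, 4, 8, 12 and 24 h. Plasma obtained by centrifugation at 3000 rpm for 10 min. Samples stored at -80 °C and quantified by LC-MS/MS.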

HCT-116 [4] = assay: Effect on CDC37 expression in human HCT116 cells up to 10 uM measured after 24 hrs by Western blot analysis; format: cell-based; conditions: hct-116, 24 h
Summary of the method: (§3)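 HCT116 cells treated with 0, 1, 5 or 10 µM for 24 h, or with 10 µM for 0, 4, 12, 24 or 48 h. Lysates separated by SDS-PAGE and blotted. Membranes blocked in 5% milk, primary antibodies overnight at 4 °C, HRP secondaries, chemiluminescent detection.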

[5] = Apparent oral clearance in plasma of human HCT116 cells xenografted BALB/c mouse at 80 mg/kg administered as single dose by LC-MS/MS analysis; format: ADME, organism-based
Summary of the method: (§4)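 Xenograft mice (n = 6 per group) received a single 80 mg/kg oral dose. Plasma and tumour were sampled over 0–24 h into heparinized tubes and analysed by LC-MS/MS.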

Heat shock protein HSP90 [6] = molecular target: T1, Heat shock protein HSP90 (Homo sapiens, UniProt P07900+P08238); assay: Inhibition of recombinant full-length HSP90 ATPase activity N-terminal domain (9 to 236 residues) (unknown origin) expressed in Escherichia coli BL21 (DE3) measured after 1 hr by ADP hunter plus assay
[7] = Permeability of the compound at pH 7.4 by PAMPA; format: ADME; conditions: read-out: permeability
Summary of the method: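 Permeability coefficient (Pe) was measured at pH 7.4 by double-sink PAMPA.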

[8] = Effect on HSP70 in human HCT116 cells at 10 uM measured up to 48 hrs by Western blot analysis; format: cell-based
Summary of the method: as §3

[9] = Clearance in human liver microsomes at 10 uM preincubated for 5 mins followed by NADPH addition by LC-MS/MS analysis; format: ADME, Microsome; conditions: read-out: CLH
Summary of the method: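 Compound at 10 µM preincubated 5 min at 37 °C with human or mouse liver microsomes (0.5 mg/mL) in 100 mM phosphate, pH 7.4. Reaction started with 1 mM NADPH, stopped with cold acetonitrile, centrifuged and analysed by LC-MS/MS.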

Glucocorticoid receptor = molecular target: T2, Glucocorticoid receptor (Homo sapiens, UniProt P04150); assay: Effect on glucocorticoid receptor in human HCT116 cells up to 10 uM measured after 24 hrs by Western blot analysis; format: ADME, cell-based
T2 sequence (P04150 whole entry): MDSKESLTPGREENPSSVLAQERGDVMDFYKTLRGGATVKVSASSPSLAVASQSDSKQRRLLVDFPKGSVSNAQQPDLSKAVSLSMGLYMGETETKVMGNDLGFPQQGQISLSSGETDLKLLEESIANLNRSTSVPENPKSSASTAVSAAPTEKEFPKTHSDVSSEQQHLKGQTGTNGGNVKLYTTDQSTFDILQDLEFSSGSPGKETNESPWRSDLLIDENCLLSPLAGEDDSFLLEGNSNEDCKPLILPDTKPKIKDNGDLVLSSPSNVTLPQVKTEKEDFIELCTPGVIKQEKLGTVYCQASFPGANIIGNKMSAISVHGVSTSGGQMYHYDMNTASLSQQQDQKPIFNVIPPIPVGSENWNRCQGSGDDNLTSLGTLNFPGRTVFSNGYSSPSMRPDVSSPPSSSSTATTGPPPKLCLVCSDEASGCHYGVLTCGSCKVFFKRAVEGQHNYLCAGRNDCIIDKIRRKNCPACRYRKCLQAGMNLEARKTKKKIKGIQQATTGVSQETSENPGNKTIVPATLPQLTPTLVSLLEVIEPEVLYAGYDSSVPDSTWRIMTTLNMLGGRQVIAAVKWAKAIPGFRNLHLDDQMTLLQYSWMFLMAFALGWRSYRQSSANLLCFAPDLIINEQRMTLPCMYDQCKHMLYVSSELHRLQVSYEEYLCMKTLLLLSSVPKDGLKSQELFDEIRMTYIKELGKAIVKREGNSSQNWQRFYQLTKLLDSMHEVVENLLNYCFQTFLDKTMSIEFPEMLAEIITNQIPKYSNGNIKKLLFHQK
Summary of the method: as §3

[10] = AUC (0 to t) in tumor of human HCT116 cells xenografted BALB/c mouse at 80 mg/kg, po administered as single dose by LC-MS/MS analysis; format: ADME, organism-based, Neoplasm
Summary of the method: as §2

[11] = Stability of the compound in mouse plasma assessed as parent compound remaining at 1 uM measured after 10 mins by LC-MS/MS analysis; format: ADME, cell-free; conditions: read-out: Stability
Summary of the method: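 Compound diluted from 10 mM DMSO stock to 1 μM in mouse or human plasma and held at 37 °C in a water bath. Reactions were stopped with acetonitrile at 0, 10, 30, 60 and 90 min. Parent compound was quantified by LC-MS/MS as % remaining.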

[12] = Apparent volume of distribution during terminal phase in plasma of human HCT116 cells xenografted BALB/c mouse at 80 mg/kg, po administered as single dose by LC-MS/MS analysis; format: ADME, organism-based; conditions: read-out: Vz/F
Summary of the method: as §4

[13] = Tmax in tumor of human HCT116 cells xenografted BALB/c mouse at 80 mg/kg, po administered as single dose by LC-MS/MS analysis; format: ADME, organism-based, Neoplasm
Summary of the method: (§5)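 HCT116-xenografted mice (n = 6 per group) received a single oral 80 mg/kg dose. Blood and tumor were sampled at 0 to 24 h. Plasma was obtained by centrifugation at 3000 rpm for 10 min. Samples were stored at −80 °C and quantified by LC-MS/MS.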

A549 = assay: Antiproliferative activity against human A549 cells measured after 72 hrs by CCK8 assay; format: functional, cell-based; conditions: A549, 72 h
Summary of the method: as §1

HCT-116 [14] = assay: Effect on HSP90 expression in human HCT116 cells up to 10 uM measured after 24 hrs by Western blot analysis; format: cell-based; conditions: hct-116, 24 h
Summary of the method: as §3

Heat shock protein HSP90 [15] = molecular target: T1, Heat shock protein HSP90; assay: Binding affinity to recombinant […] HSP90 N-terminal domain (9 to 236 residues) (unknown origin) expressed in Escherichia coli BL21 (DE3) by isothermal calorimetric method
Summary of the method: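 ITC: 50 µM Hsp90 in the cell and 300 µM compound in the syringe, both in 20 mM Tris-HCl, 150 mM NaCl, pH 7.4. Nineteen injections at 180 s intervals with stirring at 1000 rpm.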

[16] = MRT in tumor of human HCT116 cells xenografted BALB/c mouse at 80 mg/kg administered as single dose by LC-MS/MS analysis; format: ADME, organism-based, Neoplasm
Summary of the method: as §5

Compound `Cc1cc(C)c(S(=O)(=O)N(CC(=O)O)c2ccc(Nc3ccnc(N4CCNCC4)n3)cc2)c(C)c1` has a T1/2 [1] of 1.46 h, an IC50 (HCT-116 [2]) of 1.73 µM and an AUC(0-inf) [3] of 536 µg·h/mL. For the same compound, the Activity (HCT-116 [4]) was “Non-Toxic”, the CL/F [5] was 3.11 mL/min/kg and the IC50 (Heat shock protein HSP90 [6]) was over 100 µM. The Papp [7] was 104 ×10⁻⁶ cm/s, the Activity [8] was “Non-Toxic” and the microsomal CLint at 10 µM [9] was 8.97 µL/min/mg. The Activity (Glucocorticoid receptor) was “Non-Toxic”, the AUC(0-t) [10] was 132 µg·h/mL and the remaining at 10 min, 1 µM [11] was 100%. For the same compound, the Vd/F [12] was 0.392 L/kg, the Tmax [13] was 1 h and the IC50 (A549) was over 50 µM. For the same compound, the Activity (HCT-116 [14]) was “Non-Toxic”, the Kd (Heat shock protein HSP90 [15]) was 0.63 µM and the MRT [16] was 6.02 h.
